Test results published in PubChem BioAssay AID1046 (PCMD, 2008).
About 560 (0.25%) of roughly 220,000 compounds were called active. Many of the other results were omitted from the sample, so actives are more common in it than they were. A number with no mark means an inactive call.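 The calls were made as follows: active = inhibition at or above 40%; inactive = inhibition below 40%.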

Molecular target: Prothrombin (Homo sapiens) (UniProt P00734)
Assay: human alpha-thrombin inhibitors, primary screen, counter-screen for coagulation protease inhibitor project, biochemical, 1536-well, fluorogenic AMC substrate (AID 1046);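 also: 0% = enzyme with no compound and 100% = wells without enzyme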
Details: Boc-VPR-AMC fluorogenic substrate cleavage, at 5 µM, active compounds read high
Procedure, shortened: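 System: Human alpha-thrombin protein | Medium: pH 7.5 Tris (50 mM) with NaCl 150 mM, Tween 20 0.05% | Times: Enzyme reaction carried out at room temperature | Detection: AMC fluorescence, 355/460 nm | Evaluation: Percent inhibition scaled between no-compound controls and no-enzyme blanks | Benchmarks: Enzyme without compound as high, wells lacking enzyme as low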

SMILES | inhibition
Cc1c(C(=O)O)nnn1-c1nonc1N | 2.29%
Nc1nc(NCCCN2CCOCC2)nc(Nc2ccccc2)c1[N+](=O)[O-] | -6.41%
CC(C)(C)C1CCC(OC(=O)CCC(=O)Nc2ccccc2)CC1 (stereo not drawn) | -0.51%
CC1(C)Cc2cccc(OCC(=O)N3CCN(c4ccc([N+](=O)[O-])cc4)CC3)c2O1 | -1.43%
Cc1ccc(NNC(=O)c2cccs2)cc1Cl | 0.15%
CCN(CC)C(=O)N(CC)Cc1ccccc1 | -4.01%
COc1ccc(NC(=O)C2=C(C)NC(=O)NC2c2ccccc2[N+](=O)[O-])cc1 (stereo not drawn) | -0.08%
NS(=O)(=O)c1ccc(CCNC(=O)CCCn2c(SCC(=O)N3CCCC3)nc3ccsc3c2=O)cc1 | -6.72%
CCn1cc(CNC(=O)c2cc([N+](=O)[O-])c(C)c([N+](=O)[O-])c2)cn1 | -0.78%
COc1ccccc1-c1noc(CSc2nc(C)cc(=O)[nH]2)n1 | -11.8%
O=C(NC1CCN(Cc2ccccc2)CC1)c1cc(Br)c(Br)[nH]1 | 1.26%
c1ccc(CN=C2Nc3ccccc3CS2)nc1 | -2.61%
CSc1c(SCc2ccccc2)cnn(Cc2ccccc2)c1=O | 0.48%
CCn1c(=O)c2cc(C(=O)Nc3cccc(C(C)=O)c3)sc2c2ccccc21 | -4.44%
Cc1ccc(S(=O)(=O)CC(=O)Nc2c(C)n(C)n(-c3ccccc3)c2=O)cc1 | 46.1% (active)
CCCN1C(=O)C(Cc2nc3ccccc3c(=O)n2-c2ccccc2)c2cc(C)ccc21 (stereo not drawn) | -0.44%
CCSc1nc(C)nc2c1oc1ccccc12 | 4.11%
COc1ccc(CN2CCC(c3nc4ccc(Cl)cc4[nH]3)CC2)cc1 | 1.55%
CC(=O)N/C(=C\c1ccc(F)cc1)C(=O)NC(Cc1ccccc1)C(=O)O (stereo not drawn) | -5.05%
COc1ccc(S(=O)(=O)N2CCC(C(=O)OCC(=O)c3ccccc3)CC2)cc1[N+](=O)[O-] | 0.56%
COC(=O)C(NS(=O)(=O)c1ccc(F)cc1)c1ccccc1 (stereo not drawn) | 5.5%
COc1cc(NC(=O)c2ccc(CNc3c(N4CCCC4)c(=O)c3=O)cc2)cc(OC)c1OC | 3.4%
Cc1cccc(NC(=S)Nc2ccc(Br)cc2)c1 | 3.41%
Cc1ccc(C)c(NC(=S)NCC(c2cccnc2)N2CCOCC2)c1 (stereo not drawn) | -3.59%

SMILES | inhibition
Cc1cc(C(=O)COc2ccccc2[N+](=O)[O-])c(C)n1-c1cccc(S(=O)(=O)N2CCOCC2)c1 | 5.89%
CN(Cc1ccccn1)Cc1nc(-c2ccc(Cl)cc2)no1 | 57.7% (active)
CCCCNC(=O)CSc1nc2ccc(NC(=O)CSc3nnc(N)s3)cc2s1 | -6.44%
Clc1ccc(CSc2nnc3c(n2)[nH]c2ccccc23)cc1 | -0.71%
COc1ccccc1N1CCN(c2ccc([N+](=O)[O-])nc2)CC1 | 1.48%
Cc1cc(C)n2nc(C(=O)N(C)C(c3ccccc3)c3ccccc3)nc2n1 | -10.8%
c1ccc(-c2nc(NCc3ccco3)c3ccccc3n2)cc1 | 3.14%
Cc1nnc(N/N=C/c2cccs2)[nH]c1=O | -0.86%
CC(C)CC(CC(C)C)=NNC(=O)c1ccc(CSc2nncn2C)cc1 | 6.95%
C=CCN(C(=O)Nc1ccc2c(c1)nc(C)n2C)c1ccccc1 | 43.6% (active)
O=C(c1ccc(N2CCOCC2)c([N+](=O)[O-])c1)N1CCN(S(=O)(=O)c2cccs2)CC1 | -1.14%
O=C(Nn1cnc2ccccc2c1=O)c1ccc([N+](=O)[O-])cc1Cl | 6.94%
O=C(NNC(=S)Nc1ccc(F)cc1)[C@H]1C[C@@H]1c1ccccc1 | -10.3%
O=C(c1cccc(S(=O)(=O)N2CCCC2)c1)N(Cc1ccco1)C1CCS(=O)(=O)C1 (stereo not drawn) | -1.64%
CN(C(=O)CSc1nnc(Nc2ccccc2)s1)C1CCS(=O)(=O)C1 (stereo not drawn) | -0.79%
OC1CSc2nc3ccccc3n2C1 (stereo not drawn) | 0.85%
COc1ccc(-c2nn(C)c(=O)c3ccccc23)cc1NC(=O)COc1ccccc1 | 3.07%
Cc1ccc(NC(=S)NCCN2CCOCC2)cc1 | -1.01%
COCC(=O)Nc1cc(C(=O)OC)cc(C(=O)OC)c1 | 0.93%
C=CCC(Nc1ccccc1)c1cccc(OC)c1OC (stereo not drawn) | -13%
CCCCNS(=O)(=O)c1ccc2nc(SCC(=O)Nc3cc(C)cc(C)c3)[nH]c2c1 | -6.37%
CC(=O)c1sc2nc(SCC(=O)N3CCCCC3)[nH]c(=O)c2c1C | -2.78%
CC1=NCCN1S(=O)(=O)c1cccc([N+](=O)[O-])c1 | 2.02%
OCCC#Cc1ccc(CN2CCN(Cc3ccsc3)C(CCO)C2)cc1 (stereo not drawn) | -1.75%
